Reference: ChEMBL document CHEMBL4229344 (Eur J Med Chem, 2018)

Assays:
[1] = molecular target: Ephrin type-B receptor 3 (Homo sapiens) (UniProt P54753); assay: Binding affinity to wild-type human partial length EPHB3 (Q599 to T928 residues) expressed in bacterial expression system assessed as residual binding level at 1 uM by Kinomescan method relative to control
How it was run: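 Kinome-wide competition binding screen against a panel of 468 purified kinases/mutants, with the test compound at a single concentration of 1 μM. Read-out is the relative binding activity of each kinase in the presence of compound.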

[2] = molecular target: Macrophage colony-stimulating factor 1 receptor (Homo sapiens) (UniProt P07333); assay: Binding affinity to wild-type human partial length autoinhibited CSF1R (Y538 to S939 residues) expressed in mammalian expression system assessed as residual binding level at 1 uM by Kinomescan method relative to control
[3] = molecular target: Calcium/calmodulin-dependent protein kinase type II subunit gamma (Homo sapiens) (UniProt Q13555); assay: Binding affinity to wild-type human partial length CAMK2G (R9 to A303 residues) expressed in bacterial expression system assessed as residual binding level at 1 uM by Kinomescan method relative to control
[4] = test system: Serine/threonine-protein kinase B-raf (Homo sapiens), P15056 [V600E]; assay: Binding affinity to human partial length BRAF V600E mutant (S429 to E741 residues) expressed in mammalian expression system assessed as residual binding level at 1 uM by Kinomescan method relative to control
How it was run: (§1)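 Kinome-wide single-concentration binding screen (KINOMEscan) at 1 μM against a panel of 468 purified kinases and mutants. Read-out is relative binding of each kinase compared with control. Selectivity across the panel was summarised as an S(10) score.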

[5] = molecular target: cGMP-dependent protein kinase 2 (Homo sapiens) (UniProt Q13237); assay: Binding affinity to wild-type human partial length PRKG2 (S422 to F762 residues) expressed in mammalian expression system assessed as residual binding level at 1 uM by Kinomescan method relative to control
[6] = molecular target: NUAK family SNF1-like kinase 2 (Homo sapiens) (UniProt Q9H093); assay: Binding affinity to wild-type human partial length SNARK (P22 to A333 residues) expressed in mammalian expression system assessed as residual binding level at 1 uM by Kinomescan method relative to control
Sequence of NUAK family SNF1-like kinase 2 (Homo sapiens) (Q9H093 whole entry, the tested form may be a part): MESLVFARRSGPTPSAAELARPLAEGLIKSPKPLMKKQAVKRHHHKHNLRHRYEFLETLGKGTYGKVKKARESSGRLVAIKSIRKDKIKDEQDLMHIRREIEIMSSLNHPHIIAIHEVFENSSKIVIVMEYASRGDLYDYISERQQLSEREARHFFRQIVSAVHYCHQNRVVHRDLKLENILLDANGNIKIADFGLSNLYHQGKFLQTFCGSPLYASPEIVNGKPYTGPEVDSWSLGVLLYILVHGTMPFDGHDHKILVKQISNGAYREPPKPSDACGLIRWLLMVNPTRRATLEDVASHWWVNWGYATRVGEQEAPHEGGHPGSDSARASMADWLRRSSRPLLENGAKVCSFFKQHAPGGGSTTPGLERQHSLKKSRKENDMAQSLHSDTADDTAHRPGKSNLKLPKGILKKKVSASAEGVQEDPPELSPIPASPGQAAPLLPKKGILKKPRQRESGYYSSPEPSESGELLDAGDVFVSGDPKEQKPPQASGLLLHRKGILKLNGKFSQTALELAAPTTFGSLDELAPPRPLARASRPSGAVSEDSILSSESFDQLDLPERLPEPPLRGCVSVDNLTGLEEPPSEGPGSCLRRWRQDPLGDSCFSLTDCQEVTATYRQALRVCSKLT

[7] = Half life in Sprague-Dawley rat at 1 mg/kg, iv; type: ADME, organism-based; settings: in vivo
[8] = molecular target: Serine/threonine-protein kinase MRCK gamma (Homo sapiens) (UniProt Q6DT37); assay: Binding affinity to wild-type human partial length DMPK2 (S46 to S408 residues) expressed in bacterial expression system assessed as residual binding level at 1 uM by Kinomescan method relative to control
Mus musculus = assay: Toxicity in nu/nu mouse xenografted with human EOL-1 cells assessed as change in body weight at 25 to 100 mg/kg/day, ip; type: organism-based; settings: in vivo
How it was run: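 Female nu/nu mice, 6 weeks old, implanted subcutaneously in the right flank with 5 million EOL-1 cells in PBS/Matrigel 1:1. At tumour size 200–400 mm³, mice randomised into groups of 6 and given daily IP doses of 25, 50 or 100 mg/kg in 0.5% methylcellulose/0.4% Tween80, or vehicle, for 14 days. Body weight measured daily and normalised to initial weight; mean ± SEM.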

[9] = molecular target: Epidermal growth factor receptor (Homo sapiens) (UniProt P00533); assay: Binding affinity to wild-type human partial length EGFR (R669 to V1011 residues) expressed in bacterial expression system assessed as residual binding level at 1 uM by Kinomescan method relative to control
[10] = molecular target: Serine/threonine-protein kinase NLK (Homo sapiens) (UniProt Q9UBE8); assay: Binding affinity to wild-type human full length NLK (M13 to E527 residues) expressed in bacterial expression system assessed as residual binding level at 1 uM by Kinomescan method relative to control
How it was run: (§2)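 KINOMEscan competition binding against 468 purified kinases/mutants, test compound at 1 µM; residual binding relative to control.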

[11] = molecular target: Mitogen-activated protein kinase kinase kinase 20 (Homo sapiens) (UniProt Q9NYL2); assay: Binding affinity to wild-type human partial length ZAK (M1 to L331 residues) expressed in bacterial expression system assessed as residual binding level at 1 uM by Kinomescan method relative to control
[12] = molecular target: Serine/threonine-protein kinase PRP4 homolog (Homo sapiens) (UniProt Q13523); assay: Binding affinity to wild-type human partial length PRP4 (D657 to I1007 residues) expressed in bacterial expression system assessed as residual binding level at 1 uM by Kinomescan method relative to control
Sequence of Serine/threonine-protein kinase PRP4 homolog (Homo sapiens) (Q13523 whole entry, the tested form may be a part): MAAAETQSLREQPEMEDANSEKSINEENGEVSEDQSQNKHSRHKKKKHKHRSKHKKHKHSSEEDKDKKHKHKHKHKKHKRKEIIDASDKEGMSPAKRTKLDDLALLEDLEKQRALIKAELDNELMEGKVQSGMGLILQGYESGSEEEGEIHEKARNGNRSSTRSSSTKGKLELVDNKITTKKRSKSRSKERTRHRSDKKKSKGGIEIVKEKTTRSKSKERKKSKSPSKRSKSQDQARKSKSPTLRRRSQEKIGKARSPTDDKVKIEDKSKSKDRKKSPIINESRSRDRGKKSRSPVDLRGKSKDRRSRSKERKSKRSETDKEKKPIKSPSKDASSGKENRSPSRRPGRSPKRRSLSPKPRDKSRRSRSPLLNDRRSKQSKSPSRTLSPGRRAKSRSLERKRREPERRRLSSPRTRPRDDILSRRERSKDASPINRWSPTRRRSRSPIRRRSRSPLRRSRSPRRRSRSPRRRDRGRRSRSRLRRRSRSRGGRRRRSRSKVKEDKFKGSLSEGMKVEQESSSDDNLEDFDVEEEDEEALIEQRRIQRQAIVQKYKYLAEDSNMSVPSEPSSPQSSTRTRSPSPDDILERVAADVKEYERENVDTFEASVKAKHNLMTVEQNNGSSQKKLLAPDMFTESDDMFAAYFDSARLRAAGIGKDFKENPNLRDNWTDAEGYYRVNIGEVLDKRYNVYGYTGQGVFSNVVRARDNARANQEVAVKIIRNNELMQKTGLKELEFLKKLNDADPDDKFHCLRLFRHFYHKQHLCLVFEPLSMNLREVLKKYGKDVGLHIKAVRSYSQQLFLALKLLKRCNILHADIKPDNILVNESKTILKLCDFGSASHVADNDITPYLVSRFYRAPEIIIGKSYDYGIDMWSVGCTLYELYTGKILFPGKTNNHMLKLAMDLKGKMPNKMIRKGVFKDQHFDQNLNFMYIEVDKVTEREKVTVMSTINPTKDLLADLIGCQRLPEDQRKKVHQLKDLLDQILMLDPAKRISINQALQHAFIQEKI

[13] = molecular target: Serine/threonine-protein kinase RIO2 (Homo sapiens) (UniProt Q9BVS4); assay: Binding affinity to wild-type human partial length RIOK2 (M1 to D313 residues) expressed in mammalian expression system assessed as residual binding level at 1 uM by Kinomescan method relative to control
Sequence of Serine/threonine-protein kinase RIO2 (Homo sapiens) (Q9BVS4 whole entry, looked up, the tested form may be a part): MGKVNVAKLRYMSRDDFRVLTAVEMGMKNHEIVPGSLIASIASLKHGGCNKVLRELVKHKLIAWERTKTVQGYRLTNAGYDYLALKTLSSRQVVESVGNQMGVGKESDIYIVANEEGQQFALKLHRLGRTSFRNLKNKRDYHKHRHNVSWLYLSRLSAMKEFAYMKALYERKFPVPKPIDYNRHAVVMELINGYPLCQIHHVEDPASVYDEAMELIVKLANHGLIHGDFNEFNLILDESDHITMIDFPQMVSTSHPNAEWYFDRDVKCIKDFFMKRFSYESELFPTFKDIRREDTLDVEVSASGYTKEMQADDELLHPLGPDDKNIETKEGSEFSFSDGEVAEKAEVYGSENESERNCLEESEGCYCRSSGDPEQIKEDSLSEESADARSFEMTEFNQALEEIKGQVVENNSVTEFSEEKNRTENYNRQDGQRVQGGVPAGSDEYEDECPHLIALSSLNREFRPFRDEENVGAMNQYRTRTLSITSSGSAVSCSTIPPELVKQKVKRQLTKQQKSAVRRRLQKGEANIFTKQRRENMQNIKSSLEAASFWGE
How it was run: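 KINOMEscan competition binding against a panel of 468 purified kinases/mutants, compound tested at 1 μM; readout is relative binding activity versus control.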

[14] = molecular target: Serine/threonine-protein kinase PAK 6 (Homo sapiens) (UniProt Q9NQU5); assay: Binding affinity to wild-type human partial length PAK6 (N298 to C681 residues) expressed in bacterial expression system assessed as residual binding level at 1 uM by Kinomescan method relative to control
[15] = test system: Receptor-type tyrosine-protein kinase FLT3 (Homo sapiens), P36888 [UNDEFINED MUTATION]; assay: Binding affinity to human partial length FLT3 ITD/D835V double mutant expressed in bacterial expression system assessed as residual binding level at 1 uM by Kinomescan method relative to control; how it was run: as §1
Sequence of Receptor-type tyrosine-protein kinase FLT3 (Homo sapiens), P36888 [UNDEFINED MUTATION] (P36888 whole entry, looked up, stated change not applied, the tested form may be a part): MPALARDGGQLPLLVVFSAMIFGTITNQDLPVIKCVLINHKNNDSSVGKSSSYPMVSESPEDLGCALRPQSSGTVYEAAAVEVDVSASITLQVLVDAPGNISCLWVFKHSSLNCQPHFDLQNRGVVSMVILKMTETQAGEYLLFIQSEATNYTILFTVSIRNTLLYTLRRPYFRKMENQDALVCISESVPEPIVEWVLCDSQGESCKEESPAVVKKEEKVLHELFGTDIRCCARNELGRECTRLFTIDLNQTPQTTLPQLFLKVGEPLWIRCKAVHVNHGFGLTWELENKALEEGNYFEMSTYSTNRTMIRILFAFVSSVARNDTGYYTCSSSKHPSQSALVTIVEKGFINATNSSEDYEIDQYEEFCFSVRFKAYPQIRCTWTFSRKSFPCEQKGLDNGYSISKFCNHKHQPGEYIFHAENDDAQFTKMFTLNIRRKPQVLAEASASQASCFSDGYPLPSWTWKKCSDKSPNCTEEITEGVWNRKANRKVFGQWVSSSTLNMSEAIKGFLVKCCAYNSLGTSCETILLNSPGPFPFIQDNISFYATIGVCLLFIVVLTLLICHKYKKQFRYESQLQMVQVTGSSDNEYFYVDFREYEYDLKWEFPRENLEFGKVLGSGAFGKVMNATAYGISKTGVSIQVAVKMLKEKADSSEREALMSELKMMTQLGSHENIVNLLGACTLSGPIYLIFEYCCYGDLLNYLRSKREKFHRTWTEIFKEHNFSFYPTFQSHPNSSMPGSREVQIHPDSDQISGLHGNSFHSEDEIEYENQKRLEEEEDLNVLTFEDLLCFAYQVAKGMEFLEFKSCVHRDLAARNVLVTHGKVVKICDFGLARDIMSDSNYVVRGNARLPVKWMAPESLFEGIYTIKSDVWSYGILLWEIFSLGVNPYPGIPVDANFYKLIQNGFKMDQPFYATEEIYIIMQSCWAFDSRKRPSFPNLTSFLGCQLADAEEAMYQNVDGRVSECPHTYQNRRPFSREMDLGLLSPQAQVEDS

[16] = molecular target: Serine/threonine-protein kinase D2 (Homo sapiens) (UniProt Q9BZL6); assay: Binding affinity to wild-type human partial length PRKD2 (A519 to E838 residues) expressed in bacterial expression system assessed as residual binding level at 1 uM by Kinomescan method relative to control
[17] = molecular target: Proto-oncogene tyrosine-protein kinase receptor Ret (Homo sapiens) (UniProt P07949); assay: Binding affinity to wild-type human partial length RET (E713 to D1014 residues) expressed in bacterial expression system assessed as residual binding level at 1 uM by Kinomescan method relative to control
[18] = molecular target: Phosphatidylinositol 5-phosphate 4-kinase type-2 beta (Homo sapiens) (UniProt P78356); assay: Binding affinity to wild-type human full length PIP5K2B (M1 to T416 residues) expressed in bacterial expression system assessed as residual binding level at 1 uM by Kinomescan method relative to control; how it was run: as §2
Sequence of Phosphatidylinositol 5-phosphate 4-kinase type-2 beta (Homo sapiens) (P78356 whole entry, the tested form may be a part): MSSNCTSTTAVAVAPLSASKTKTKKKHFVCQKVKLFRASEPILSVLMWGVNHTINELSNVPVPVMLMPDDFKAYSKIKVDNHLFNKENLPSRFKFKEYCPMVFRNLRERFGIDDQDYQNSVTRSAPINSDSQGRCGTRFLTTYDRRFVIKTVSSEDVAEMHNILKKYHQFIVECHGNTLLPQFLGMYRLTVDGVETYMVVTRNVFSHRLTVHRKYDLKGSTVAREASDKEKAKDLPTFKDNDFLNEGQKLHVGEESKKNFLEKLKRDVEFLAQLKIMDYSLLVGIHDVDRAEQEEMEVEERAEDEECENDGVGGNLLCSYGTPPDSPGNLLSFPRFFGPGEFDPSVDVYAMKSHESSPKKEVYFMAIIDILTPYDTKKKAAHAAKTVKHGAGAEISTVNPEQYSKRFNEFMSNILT

[19] = molecular target: Protein-tyrosine kinase 2-beta (Homo sapiens) (UniProt Q14289); assay: Binding affinity to wild-type human full length PYK2 (M1 to E967 residues) expressed in bacterial expression system assessed as residual binding level at 1 uM by Kinomescan method relative to control
How it was run: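 Single-concentration KINOMEscan (DiscoverX) binding screen at 1 μM against a panel of 468 purified kinases and mutants. The read-out is binding relative to control.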

[20] = molecular target: Serine/threonine-protein kinase STK11 (Homo sapiens) (UniProt Q15831); assay: Binding affinity to wild-type human full length LKB1 (M1 to Q433 residues) expressed in bacterial expression system assessed as residual binding level at 1 uM by Kinomescan method relative to control
Sequence of Serine/threonine-protein kinase STK11 (Homo sapiens) (Q15831 whole entry, the tested form may be a part): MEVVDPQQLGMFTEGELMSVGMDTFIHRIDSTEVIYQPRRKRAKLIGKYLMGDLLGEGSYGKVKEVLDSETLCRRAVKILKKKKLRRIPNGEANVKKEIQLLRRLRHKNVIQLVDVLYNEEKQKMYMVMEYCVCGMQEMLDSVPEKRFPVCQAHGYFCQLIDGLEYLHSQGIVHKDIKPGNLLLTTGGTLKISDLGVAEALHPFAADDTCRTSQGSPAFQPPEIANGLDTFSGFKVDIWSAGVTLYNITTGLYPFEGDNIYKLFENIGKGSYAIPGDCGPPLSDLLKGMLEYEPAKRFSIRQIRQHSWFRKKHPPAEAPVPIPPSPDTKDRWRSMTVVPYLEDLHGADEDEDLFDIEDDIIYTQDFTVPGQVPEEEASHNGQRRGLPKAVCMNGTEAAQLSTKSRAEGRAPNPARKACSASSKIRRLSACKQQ
How it was run: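 Single-concentration (1 μM) competition-binding screen run by KINOMEscan against a panel of 468 purified kinases and mutants. The read-out is the relative binding activity of the test compound to each kinase.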

Sequence of Ephrin type-B receptor 3 (Homo sapiens) (P54753 whole entry, the tested form may be a part): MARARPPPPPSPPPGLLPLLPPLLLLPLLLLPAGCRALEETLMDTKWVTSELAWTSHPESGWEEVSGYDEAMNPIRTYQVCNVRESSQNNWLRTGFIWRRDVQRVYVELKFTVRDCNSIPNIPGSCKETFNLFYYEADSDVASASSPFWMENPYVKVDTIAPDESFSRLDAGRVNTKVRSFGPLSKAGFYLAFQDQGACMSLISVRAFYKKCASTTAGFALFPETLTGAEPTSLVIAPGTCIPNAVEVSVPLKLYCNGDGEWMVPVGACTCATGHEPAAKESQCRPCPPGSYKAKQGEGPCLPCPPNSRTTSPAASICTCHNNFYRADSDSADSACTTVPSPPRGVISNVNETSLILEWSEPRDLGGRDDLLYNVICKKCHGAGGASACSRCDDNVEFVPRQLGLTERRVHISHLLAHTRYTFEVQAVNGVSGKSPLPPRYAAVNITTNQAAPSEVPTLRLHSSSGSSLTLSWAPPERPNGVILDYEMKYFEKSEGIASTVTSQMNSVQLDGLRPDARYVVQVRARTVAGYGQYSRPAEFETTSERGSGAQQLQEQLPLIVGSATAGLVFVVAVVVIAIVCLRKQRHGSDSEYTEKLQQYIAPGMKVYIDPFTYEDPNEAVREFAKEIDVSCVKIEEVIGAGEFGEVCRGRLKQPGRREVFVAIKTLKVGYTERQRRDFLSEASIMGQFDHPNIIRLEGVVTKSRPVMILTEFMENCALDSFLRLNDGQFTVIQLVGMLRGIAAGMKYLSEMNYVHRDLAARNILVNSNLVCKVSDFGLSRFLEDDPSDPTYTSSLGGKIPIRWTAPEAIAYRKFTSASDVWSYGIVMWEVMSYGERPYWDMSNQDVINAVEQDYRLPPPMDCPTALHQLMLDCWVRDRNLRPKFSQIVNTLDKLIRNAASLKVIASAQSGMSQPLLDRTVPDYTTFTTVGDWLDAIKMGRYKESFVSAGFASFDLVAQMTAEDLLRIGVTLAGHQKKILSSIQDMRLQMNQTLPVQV

## Cc1ccc(NC(=O)c2ccc(CN(CCN(C)C)C(=O)c3cccnc3)cc2)cc1Nc1nccc(-c2cccnc2)n1
[1]
  Activity: 94%
[2]
  Activity: 100%
[3]
  Activity: 93%
[4]
  Activity: 49%
[5]
  Activity: 100%
[6]
  Activity: 100%
[7]
  half-life: 2.05 h
[8]
  Activity: 100%
Mus musculus
  Activity: Toxic
[9]
  Activity: 73%
[10]
  Activity: 82%
[11]
  Activity: 100%
[12]
  Activity: 100%
[13]
  Activity: 87%
[14]
  Activity: 90%
[15]
  Activity: 98%
[16]
  Activity: 93%
[17]
  Activity: 80%
[18]
  Activity: 83%
[19]
  Activity: 99%
[20]
  Activity: 99%
